Tests used:
[1] = test system: Rattus norvegicus; test: Dopaminergic activity, ability to lower serum prolactin levels after intraperitoneal administration of compound (34.7 mg/kg); assay type: functional, organism-based
Outline: (§1)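 Adult male Wistar rats (250–300 g) were caged singly with food and water ad libitum. Each rat got reserpine pretreatment, 2.5 mg/rat ip (2.5 mg/mL), 18 h before the drug. Drugs were dissolved in distilled water at 1 mL/kg ip; saline controls were run. Serum (100 µL, duplicate) was assayed by NIADDK prolactin RIA, expressed as ng RP3/mL. Results were given as % inhibition versus controls, mean ± standard error, 5–10 rats/group.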

[2] = Compound was evaluated for its acute toxicity in rat; assay type: organism-based; settings: in vivo
Outline: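 Male Wistar rats (200–250 g), 50 per substance, given single ip doses at five dose levels with 10 rats per dose. Deaths were followed for up to 14 days. LD50 was estimated by the Weil method, with 95% confidence limits.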

[3] = test system: Rattus norvegicus; test: Dopaminergic activity, ability to lower serum prolactin levels after intraperitoneal administration of compound (11.2 mg/kg) in rats; assay type: functional, organism-based; outline: as §1
[4] = test system: Rattus norvegicus; test: Dopaminergic activity, ability to lower serum prolactin levels after intraperitoneal administration of compound (8.33 mg/kg); assay type: functional, organism-based; outline: as §1
[5] = test system: Rattus norvegicus; test: Dopaminergic activity, ability to lower serum prolactin levels after intraperitoneal administration of compound (4.165 mg/kg); assay type: functional, organism-based; outline: as §1
[6] = test system: Rattus norvegicus; test: Dopaminergic activity, ability to lower serum prolactin levels after intraperitoneal administration of compound (0.833 mg/kg); assay type: functional, organism-based; outline: as §1
[7] = test system: Rattus norvegicus; test: Compound was tested for inhibiting prolactin release at the 8.33 mg/kg dose levels; assay type: functional; outline: as §1
[8] = test system: Rattus norvegicus; test: Compound was tested for inhibiting prolactin release at the 4.165 mg/kg dose levels; assay type: functional; outline: as §1
[9] = test system: Rattus norvegicus; test: Compound was tested for inhibiting prolactin release at 0.833 mg/kg dose levels; assay type: functional; outline: as §1
[10] = test system: Rattus norvegicus; test: Dopaminergic activity, ability to lower serum prolactin levels after intraperitoneal administration of compound (0.001 mg/kg) in rats; assay type: functional, organism-based; outline: as §1
[11] = test system: Rattus norvegicus; test: Dopaminergic activity, ability to lower serum prolactin levels after intraperitoneal administration of compound (0.01 mg/kg) in rats; assay type: functional, organism-based; outline: as §1
[12] = test system: Rattus norvegicus; test: Compound was tested for the percent prolactin inhibiting activity at the 0.01 mg/kg dose levels; assay type: functional
Outline: (§2)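 Adult male Wistar rats (250-300 g), individually caged, food and water ad libitum, pretreated ip with reserpine 2.5 mg/rat 18 h before dosing to keep prolactin high. Single ip dose in distilled water (1 mL per kg); controls received isotonic saline. Serum prolactin measured by radioimmunoassay in duplicate, 100 μL serum, as ng rat prolactin RP3/mL; % inhibition versus saline controls.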

[13] = test system: Rattus norvegicus; test: Dopaminergic activity, ability to lower serum prolactin levels after intraperitoneal administration of compound (0.1 mg/kg) in rats; assay type: functional, organism-based; outline: as §1
[14] = test system: Rattus norvegicus; test: Compound was tested for the percent prolactin inhibiting activity at the 0.1 mg/kg dose levels; assay type: functional; outline: as §2
[15] = test system: Rattus norvegicus; test: Compound was tested for the percent prolactin inhibiting activity at the 0.001 mg/kg dose levels; assay type: functional; outline: as §2
[16] = test system: Rattus norvegicus; test: Compound was tested for inhibiting prolactin release at the 50.0 mg/kg dose levels; assay type: functional; outline: as §1
[17] = test system: Rattus norvegicus; test: Dopaminergic activity, ability to lower serum prolactin levels after intraperitoneal administration of compound (50.0 mg/kg); assay type: functional, organism-based; outline: as §1
[18] = test system: Rattus norvegicus; test: Compound at the 4.56 mg/kg dose levels was evaluated for its ability to lower serum prolactin levels 3h after intraperitoneal administration; assay type: functional, organism-based; parameters: dose 4.56 mg/kg
Outline: (§3)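 Time course in reserpine-pretreated male Wistar rats (250–300 g), given reserpine 2.5 mg/rat ip 18 h before dosing. The drug was given ip in distilled water (1 mL/kg), and rats were killed 1, 3 or 6 h later, with saline controls at each time. Serum prolactin was measured by duplicate NIADDK RIA (ng RP3/mL) and reported as % inhibition versus controls, mean ± standard error, 6–10 rats/group.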

[19] = test system: Rattus norvegicus; test: Compound was tested for inhibiting prolactin release at the 0.456 mg/kg dose levels; assay type: functional; outline: as §1
[20] = test system: Rattus norvegicus; test: Compound was tested for inhibiting prolactin release at the 0.0456 mg/kg dose levels; assay type: functional; outline: as §1
[21] = test system: Rattus norvegicus; test: Compound was tested for inhibiting prolactin release at the 4.56 mg/kg dose levels 6 hr after ip administration; assay type: functional; settings: route intraperitoneal; outline: as §3
[22] = test system: Rattus norvegicus; test: Compound at the 4.56 mg/kg dose levels was evaluated for its ability to lower serum prolactin levels 6 hr after intraperitoneal administration; assay type: functional, organism-based; parameters: dose 4.56 mg/kg; outline: as §3
[23] = test system: Rattus norvegicus; test: Dopaminergic activity, ability to lower serum prolactin levels after intraperitoneal administration of compound (0.456 mg/kg); assay type: functional, organism-based; outline: as §1
[24] = test system: Rattus norvegicus; test: Dopaminergic activity, ability to lower serum prolactin levels 1 hr after intraperitoneal administration of compound (4.56 mg/kg); assay type: functional, organism-based; outline: as §3
[25] = test system: Rattus norvegicus; test: Compound was tested for inhibiting prolactin release at the 4.56 mg/kg dose levels 1 hr after ip administration; assay type: functional; settings: route intraperitoneal; outline: as §3
[26] = test system: Rattus norvegicus; test: Compound was tested for inhibiting prolactin release at the 4.56 mg/kg dose levels 3h after ip administration; assay type: functional; settings: route intraperitoneal; outline: as §3
[27] = test system: Rattus norvegicus; test: Dopaminergic activity, ability to lower serum prolactin levels after intraperitoneal administration of compound (0.0456 mg/k); assay type: functional, organism-based; outline: as §1
[28] = test system: Rattus norvegicus; test: Compound was tested for inhibiting prolactin release at the 103.3 mg/kg dose levels; assay type: functional; outline: as §1
[29] = test system: Rattus norvegicus; test: Dopaminergic activity, ability to lower serum prolactin levels after intraperitoneal administration of compound (103.3 mg/kg); assay type: functional, organism-based; outline: as §1

CCCN1CCC[C@H]2c3cccnc3CC[C@H]21
Level [1]: 19.3 ng/mL | LD50 [2]: 139 mg/kg

Cc1cn2cccc3c2c1C[C@@H]1[C@@H]3CCCN1C
Level [3]: 18.9 ng/mL | LD50 [2]: 45 mg/kg

CCN1CCC[C@@H]2c3cccn4cc(C)c(c34)C[C@H]21
Level [4]: 3.3 ng/mL | Level [5]: 4.7 ng/mL | Level [6]: 10.9 ng/mL | inhibition in vivo at 8.33 mg/kg [7]: 80.2% | inhibition in vivo at 4.165 mg/kg [8]: 71.3% | inhibition in vivo at 0.833 mg/kg [9]: 34.7% | LD50 [2]: 228 mg/kg

CC(C)C[C@H]1C(=O)N2CCC[C@H]2[C@]2(O)O[C@](NC(=O)[C@@H]3C=C4c5cccc6[nH]c(Br)c(c56)C[C@H]4N(C)C3)(C(C)C)C(=O)N12 [BROMOCRIPTINE]
Level [10]: 12.7 ng/mL | Level [11]: 6.6 ng/mL | inhibition in vivo at 0.01 mg/kg [12]: 60.4% | Level [13]: 1.6 ng/mL | inhibition in vivo at 0.1 mg/kg [14]: 90.4% | inhibition in vivo at 0.001 mg/kg [15]: 23.9%

CN1CCC[C@H]2c3cccnc3CC[C@H]21
inhibition in vivo at 50 mg/kg [16]: 14.3% | Level [17]: 14.3 ng/mL | LD50 [2]: 200 mg/kg

CCCN1CCC[C@@H]2c3cccnc3CC[C@H]21
Level [18]: 4.6 ng/mL | inhibition in vivo at 0.456 mg/kg [19]: 47.3% | inhibition in vivo at 0.0456 mg/kg [20]: 27.5% | inhibition in vivo at 4.56 mg/kg [21]: 41.8% | Level [22]: 9.6 ng/mL | Level [23]: 8.8 ng/mL | Level [24]: 2.5 ng/mL | inhibition in vivo at 4.56 mg/kg [25]: 85% | inhibition in vivo at 4.56 mg/kg [26]: 70% | Level [27]: 12.1 ng/mL | LD50 [2]: 183 mg/kg

CCCN1CCC[C@@H]2c3cccn4cc(C)c(c34)C[C@H]21
inhibition in vivo at 103.3 mg/kg [28]: 38.9% | Level [29]: 10.2 ng/mL | LD50 [2]: 413 mg/kg

— ChEMBL document CHEMBL1123278, “Synthesis and dopaminergic activity of trans-6-methyl-7a,8,9,10,11,11a-hexahydro-7H-pyrrolo[3,2,1-gh]- 4,7-phenanthroline and trans-1,2,3,4,4a,5,6,10b-octahydro-4,7-phenanthroline derivatives” (J Med Chem, 1986)
